Experimental data of several laboratories.
Target: Serine/threonine-protein kinase SIK2 (SIK2, Homo sapiens, UniProt Q9H0K1)

`O=C(c1ccc(Nc2ncc(Cl)c(-c3cc4ccccc4s3)n2)cc1)N1CCC(N2CCCC2)CC1` has a remaining binding of 27% (binding, competition with immobilised ligand; 1 µM).
`N#Cc1ccc(Nc2ccc3[nH]c(=O)[nH]c3c2)c(Cl)c1` gave a remaining binding of 100% (cell-free assay, competition with immobilised ligand; 1 µM).
The remaining binding of `O=C(c1ccc(Nc2nccc(-c3cc4ccccc4s3)n2)cc1)N1CCC(N2CCCC2)CC1` is reported as 45% (binding, competition with immobilised ligand; 1 µM).
With `COc1ncc2cc3ccccc3nc2c1C#N` the remaining binding was 94% (cell-free assay, competition with immobilised ligand; 5 µM).
For `CC(C)CC(=O)N1CCc2nc(-c3ccc(Br)cc3)nc(N(C)Cc3ccccc3)c2C1`, the remaining binding was 100% (cell-free assay, competition with immobilised ligand; 0.1 µM).
The remaining binding of `C=CC(=O)N1CCC(C(=O)NCC(=O)N2CCN(c3nc(-c4cnc(N)nc4C(F)F)nc(N4CCOCC4)n3)CC2)CC1` is reported as 96% (binding, competition with immobilised ligand; 1 µM).
The remaining binding of `COc1cnc(Nc2cccc(S(N)(=O)=O)c2)nc1N1CCN(c2ccccc2)C(=O)C1` is reported as 92% (binding, competition with immobilised ligand; 1 µM).
With `c1cnn2ncc(-c3ccnc(N4CCC45COC5)n3)c2c1` the remaining binding was 96% (binding; 1 µM).
For `CCN1CCN(Cc2ccc(C(=O)Nc3ccc(C)c(Oc4ccc5c(c4)CC(=O)N5)c3)cc2C(F)(F)F)CC1`, the remaining binding was 80% (binding, competition with immobilised ligand; 1 µM).
`CNCc1ccccc1-c1csc([C@H](C)Nc2nc(C)nc3cc(OC)c(OC)cc23)c1` gave a remaining binding of 100% (cell-free assay, competition with immobilised ligand; 1 µM).
For `O=C(Nc1c[nH]nc1C(=O)NC1CCNCC1)c1cc(F)cc(F)c1`, the remaining binding was 100% (binding, competition with immobilised ligand; 1 µM).
With `CN(CCCC(F)(F)F)c1nccc(-c2cnn3ncccc23)n1` the remaining binding was 99% (binding; 1 µM).
For `c1ccc(N2CCN(Cc3nc4ccccc4[nH]3)CC2)nc1`, the remaining binding was 100% (binding, competition with immobilised ligand; 1 µM).
`Cc1cnc(Nc2ccc(C(=O)N3CCC(N4CCCC4)CC3)cc2)nc1-c1cc2ccccc2s1` has a remaining binding of 16% (binding, competition with immobilised ligand; 1 µM).
The remaining binding of `C[C@H]1CCN(c2nccc(-c3cnn4ncccc34)n2)C1` is reported as 100% (binding; 1 µM).
`COc1cc(-c2cn(C3CCc4c(F)cccc4N(CC(F)(F)F)C3=O)nn2)ccc1-n1cnc(C)c1` (stereo not shown) gave a remaining binding of 100% (cell-free assay, competition with immobilised ligand; 1 µM).
The remaining binding of `CN(C)c1nccc(-c2cnn3ncccc23)n1` is reported as 100% (binding; 1 µM).
For `CNC(=O)c1ccc(Nc2ncc(C(F)(F)F)c(NCc3nccnc3N(C)S(C)(=O)=O)n2)cc1`, the remaining binding was 100% (cell-free assay, competition with immobilised ligand; 0.1 µM).
With `N[C@@H]1CCN(c2nccc(-c3cnn4ncccc34)n2)C1` the remaining binding was 100% (binding; 1 µM).
`FC(F)(F)Oc1cccc(-c2cnc3ccc(-c4ccncc4)nn23)c1` has a remaining binding of 52% (binding, competition with immobilised ligand; 5 µM).
With `CNC(=O)[C@@H]1CC[C@@H](n2c(-c3ccc4cnccc4c3)nc3ccc(C(=O)NCc4cccc(C(N)=O)c4)cc32)C1` the remaining binding was 97% (binding, competition with immobilised ligand; 1 µM).
For `CN(c1nccc(-c2cnn3ncccc23)n1)C1CC1`, the remaining binding was 100% (binding; 1 µM).
